Screens (PubChem)
Hits are enriched below; roughly 3.5% of the tested compounds scored in any of these assays.
RGS4 pot = RGS4 potentiation or activation. AID 463111. 0.92% of 310,000 active. B-score at 10 µM. HEK293 M3R/inducible RGS4, carbachol calcium flux Fluo4; active compounds read low;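 active = B-score of the integrated calcium signal more than 4 SD below the library mean, with starting fluorescence not abnormally high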;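 also: negative B-score means reduced calcium response which marks RGS4 activation or potentiation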
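Detection: kinetic calcium fluorescence imaging with Fluo4-AM dye, 2 µM / Material: HEK293 cells with stable M3R and inducible RGS4 / Schedule: recording 10 s baseline at 1 Hz, 100 s post-agonist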
MrgX1 agonist = activates human MrgX1 receptor signaling | Q96LB2 | MrgX1-HEK293 cells, Fluo-4 calcium fluorescence, agonist mode; active compounds read high | B-score at 10 µM | 0.44% of 310,000 active;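 active = calcium response B-score plate-corrected fluorescence ratio at least 3 library SD, with starting fluorescence B-score inside 5 SD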
Target sequence (Q96LB2 whole entry, looked up): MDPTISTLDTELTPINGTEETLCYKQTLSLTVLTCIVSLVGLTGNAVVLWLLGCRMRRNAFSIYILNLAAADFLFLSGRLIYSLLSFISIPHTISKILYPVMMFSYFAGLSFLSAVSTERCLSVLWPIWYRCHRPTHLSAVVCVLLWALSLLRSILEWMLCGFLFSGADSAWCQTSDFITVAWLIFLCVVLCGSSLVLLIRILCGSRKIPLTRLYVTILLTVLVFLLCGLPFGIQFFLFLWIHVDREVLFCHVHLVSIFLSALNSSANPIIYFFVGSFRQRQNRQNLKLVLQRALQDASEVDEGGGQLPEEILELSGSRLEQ
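Material: MrgX1-expressing HEK293 cells; input: 15,000 cells per well; doses: test compound given as first of three sequential additions; schedule: overnight plating before 1 h dye loading; technique: Fluo-4 NW calcium-flux fluorescence, kinetic read; evaluation: baseline-normalised fluorescence change ratio, B-scored; control set: plate-wise positive and negative controls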
RGS4 inh = inhibitors of human RGS4; AID 463165; P49798; HEK293 M3R/RGS4 inducible, Fluo-4 calcium flux; active compounds read high; triggered by carbachol at its EC20; B-score at 10 µM; 0.45% of 310,000 active;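 active = B-score, a plate-corrected calcium signal, over three deviations above library mean, with baseline fluorescence within five deviations of library mean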;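 also: RGS4 expression induced by doxycycline in cells with stable M3 receptor; B-score is computed from the integrated fluorescence ratio over baseline after carbachol; higher B-score means a larger calcium signal and so more RGS4 inhibition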
Target sequence (P49798 whole entry, looked up): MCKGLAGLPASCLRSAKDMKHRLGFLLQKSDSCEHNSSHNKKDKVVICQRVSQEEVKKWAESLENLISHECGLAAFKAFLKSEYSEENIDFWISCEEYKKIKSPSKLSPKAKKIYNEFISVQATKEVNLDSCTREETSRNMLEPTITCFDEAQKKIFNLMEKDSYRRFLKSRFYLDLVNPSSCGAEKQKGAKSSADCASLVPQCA
MrgX1 antagonist = human MrgX1 receptor antagonism, primary screen; Q96LB2; B-score at 10 µM; MRGX1-HEK293 calcium flux, Fluo-4, BAM8-22 antagonism; active compounds read low; AID 588676; 1.3% of 310,000 active;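 active = calcium-response B-score plate-corrected more than 3 library SD below zero, starting fluorescence within 5 deviations, no agonist response on first addition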;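 also: peak minus trough fluorescence over baseline after final BAM8-22 challenge near maximal dose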
MrgX1 PAM = allosterically activates human MrgX1 receptor signaling; Q96LB2; MrgX1-HEK293, Fluo-4 calcium flux, FDSS; active compounds read high; B-score at 10 µM; 0.63% of 310,000 active; AID 588675;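 active = plate-corrected calcium response at least 3 library SD above typical, normal starting fluorescence, not activating the receptor alone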;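 also: compound read alongside a low EC10 to EC30 dose of BAM8-22 agonist; peak minus trough fluorescence over baseline measured at the second addition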
MrgX1 PAM conf = reconfirmed allosteric activator of human MrgX1 receptor. shares compounds with MrgX1 PAM. MrgX1-HEK293, Fluo-4 calcium fluorescence, FDSS. activation (ratio percentage), % at 10 µM. 13% of 1,200 active;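 active = ratio at least 3 SD above the weak peptide control, stable starting fluorescence, no direct agonism earlier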;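 also: compound followed by low BAM8-22 agonist challenge near EC20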
HEK293 Ca flux = counter-screen for MrgX1 antagonists: effect in parental HEK293 cells | Fluo-4 calcium fluorescence, FDSS | shares compounds with MrgX1 antagonist | 2% of 4,000 active | fluorescence ratio F(max-min)/F0 at 10 µM | AID 624111;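 active = duplicate-averaged calcium fluorescence ratio at least three times the standard deviation of buffer wells, a nonspecific response in parental cells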
HEK293 Ca counter = MrgX1 allosteric activator counter-screen hit in parental HEK293 cells | fluorescence ratio F(max-min)/F0 at 10 µM | 0.4% of 4,000 active | parental HEK293 calcium flux, Fluo-4 fluorescence ratio; active compounds read high | AID 624114 | shares compounds with MrgX1 antagonist;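 active = calcium fluorescence ratio, averaged over duplicates, at least 3 SD of the buffer-well ratio, meaning a nonspecific response in receptor-free cells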;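 also: untransfected parental HEK293 lacking MrgX1 used as counterscreen for MrgX1 allosteric activators; fluorescence change taken during the second addition on a kinetic imager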
HEK293 Ca cntr2 = counter-screen for MrgX1 activators: effect in parental HEK293 cells; shares compounds with MrgX1 antagonist; Fluo-4 calcium fluorescence (FDSS); active compounds read high; fluorescence ratio F(max-min)/F0 at 10 µM; 8.7% of 4,000 active; AID 624115;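 active = calcium fluorescence ratio at least three times the spread of buffer wells, meaning a non-specific response in parental cells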
The depositor's hits bear a star; i = inactive; nt = no result given.

SMILES	RGS4 pot	MrgX1 agonist	RGS4 inh	MrgX1 antagonist	MrgX1 PAM	MrgX1 PAM conf	HEK293 Ca flux	HEK293 Ca counter	HEK293 Ca cntr2
COc1cccc(N/C(N)=N/c2nc(C(F)(F)F)cc(C(F)(F)F)n2)c1	i	i	i	i	10*	i	i	i	i
CC(=O)c1sc(NS(=O)(=O)c2ccc(C)cc2)nc1-c1ccccc1	i	i	i	i	16*	i	i	i	i
CCCCCCCCn1c2c(c(=N)c3ccccc31)CCC2	i	nt	i	nt	nt	nt	nt	nt	nt
Cc1[nH]c2ccccc2c1C(=O)CN1CCN(c2ccc(Cl)cc2)CC1	i	i	i	i	i	nt	nt	nt	nt
Nc1nc(C(c2ccccc2)c2ccccc2)cs1	i	i	i	i	8.7*	i	i	i	i
COc1cccc(CNc2ccc(F)c(Cl)c2)c1O	i	i	i	i	27*	13%*	i	i	i
COc1ccc(C(=O)NNC(=S)NC(=O)c2ccc(F)cc2)cc1Br	i	i	i	i	i	nt	nt	nt	nt
COc1ccccc1-n1c(-c2ccc(Cl)cc2)c[nH]c1=S	i	i	i	i	7.5*	i	i	i	i
N#CC(C(=O)NC1CC1)c1nc2ccccc2nc1N1CCCC1 (stereo not drawn)	i	i	i	i	i	nt	nt	nt	nt
COC(=O)c1ccc2c(=O)[nH]c(COC(=O)c3c(-c4ccccc4Cl)noc3C)nc2c1	i	i	i	i	i	nt	nt	nt	nt
CCSc1nc2c(c(=O)[nH]1)C(c1cccnc1)C(C(=O)OC)=C(C)N2 (stereo not drawn)	i	i	i	i	8.5*	i	i	i	i
O=C(CN(C1CCCCC1)C1CCCCC1)N1CCc2ccccc2C1	i	i	i	i	8.8*	i	i	i	i
CC1Oc2ccccc2C(=O)N(CC(=O)c2ccc3c(c2)OCCO3)C1=O (stereo not drawn)	i	i	i	i	i	nt	nt	nt	nt
CCCNC(=S)N1CCN(c2nc(C)nc3sc4c(c23)CCCC4)CC1	i	i	i	i	i	nt	nt	nt	nt
CN(C)c1nc(N)nc(N(c2ccccc2)c2ccccc2)n1	i	i	i	i	7.4*	i	i	i	i
Clc1cccc2c1Sc1ccccc1CC2N1CCNCC1 (stereo not drawn)	i	i	i	i	14*	i	i	i	i
CC12CCC(C)(c3nc4ccccc4nc31)C2(C)C	i	i	i	i	6.9*	i	i	i	i
O=C1N/C(=C/c2ccc(Br)cc2)C(O)=C1C=NCc1ccccc1	i	i	i	i	i	nt	nt	nt	nt
COC(=O)C1=C(C)OC(N)=C(C#N)C1c1cc2cc(C)ccc2nc1Cl (stereo not drawn)	i	i	i	i	i	nt	nt	nt	nt
Nc1nc(Nc2ccccc2Br)nc(C(F)(F)F)n1	i	i	i	i	9.1*	i	i	i	i
CCOC1=C/C(=C/c2c(N)n3nc(S(=O)(=O)CC)sc3nc2=O)C=CC1=O	i	i	i	i	34*	i	0.64*	i	46*
O=C(CN1C(=O)NC2(CCCc3ccccc32)C1=O)N1CCCCC1 (stereo not drawn)	i	i	i	i	i	nt	nt	nt	nt
COc1ccc(C(=O)Cn2nnc(-c3cccs3)n2)cc1	i	i	i	i	i	nt	nt	nt	nt
O=C1c2ccccc2C(=O)N1Nc1ccccc1	i	i	i	i	i	nt	nt	nt	nt
COc1cc(NC(=O)C/C(C)=N/NC(=O)C(=O)NCCO)c(OC)cc1Cl	i	i	i	i	i	nt	nt	nt	nt
SMILES	RGS4 pot	MrgX1 agonist	RGS4 inh	MrgX1 antagonist	MrgX1 PAM	MrgX1 PAM conf	HEK293 Ca flux	HEK293 Ca counter	HEK293 Ca cntr2
Cc1ccc(Sc2ncccc2C(=O)N(C)Cc2cccs2)c(C)c1	i	i	i	i	25*	i	i	i	i
CC(NC(=O)/C(C#N)=C/c1ccco1)c1ccccc1 (stereo not drawn)	i	i	i	i	i	nt	nt	nt	nt
Cn1cnc(S(=O)(=O)N2CCN(C(c3ccccc3)c3ccccc3)CC2)c1	i	i	i	i	i	nt	nt	nt	nt
Cc1ccsc1/C=C(\C#N)C(=O)NCCCN1CCOCC1	i	i	i	i	24*	i	i	i	i
CCOc1ccc(NC(=O)NC(=O)N(C(C)C)S(C)(=O)=O)cc1	i	i	i	i	10*	i	i	i	i
Cc1cc(C)nc(NS(=O)(=O)c2ccc(N=Cc3c(C)[nH]n(-c4ccccc4)c3=O)cc2)n1	i	i	i	i	i	nt	nt	nt	nt
O=C(Nc1cccc(Cl)c1)c1cc(-c2ccco2)on1	i	i	i	i	8*	i	i	i	i
O=C(c1cc(-c2cccc(Cl)c2)on1)N1CCCCCC1	i	i	i	i	12*	i	i	i	i
COc1ccccc1NC(=S)N1CCN(Cc2ccc3c(c2)OCO3)CC1	i	i	i	i	i	nt	nt	nt	nt
C[C@H](NC(N)=O)C(=O)Nc1ccc2c(c1)OCO2	i	i	i	i	i	nt	nt	nt	nt
Cc1cc(C)c(NC(=O)CNC(=O)COC(=O)C2CCN(c3ccc(C(F)(F)F)cn3)CC2)c(C)c1	i	i	i	i	7*	i	i	i	i
COc1cc(/C=N/NC(=O)c2cc(-c3c(C)nn(-c4ccccc4)c3C)n[nH]2)ccc1O	i	i	i	i	i	nt	nt	nt	nt
Cc1ccc(-c2[nH]ncc2C(=O)c2ccc(Br)cc2)c(O)c1	i	i	i	i	8.7*	i	i	i	i
O=C(Nc1ccc(C(=O)NC2CCCCC2)cc1)c1cccnc1	i	i	i	i	10*	i	i	i	i
Cc1ccc(NCC(=O)Nc2ccc(Br)cc2)cc1F	i	i	i	i	8.1*	i	i	i	i
